Measured values pooled from the literature.
Lines come from different studies, so protocols differ.
PPO3: PPO3 (Agaricus bisporus, UniProt C7FF04)
CNR1: Cannabinoid receptor 1 (CNR1, Homo sapiens, UniProt P21554)

| Compound | target | test | setting | measurement | value |
| --- | --- | --- | --- | --- | --- |
| COc1cc(/C=C/C(=O)O)ccc1OCc1cn(CC(=O)Nc2cccc(Cl)c2)nn1 | PPO3 | enzyme activity, inhibitor | 40 µM | inhibition | 11.4% |
| CN1CCC[C@H]1c1cccnc1 | Histamine H4 receptor (HRH4, Homo sapiens, UniProt Q9H3N8) | ligand displacement | 50 µM | inhibition | -19.9% |
| CCCCC/C=C\C/C=C\C/C=C\C/C=C\CCCC(=O)OC(CO)CO | CNR1 | β-arrestin recruitment, agonist |  | Emax | 96% |
| c1cncc([C@@H]2CCCN2)c1 | Neuronal acetylcholine receptor; alpha4/beta2 (Rattus norvegicus, UniProt P09483+P12390) | ligand displacement, radioligand | 50 µM | inhibition | 88.1% |
| CC(C)CC(=O)OC[C@H]1O[C@@](C#N)(c2ccc3c(N)ncnn23)[C@H](O)[C@@H]1O | CNR1 | cell-free assay | 20 µM | inhibition | -4% |
| CCCCCc1ccccc1C/C=C\C/C=C\C/C=C\CCCC(=O)N[C@H](C)CO | CNR1 | β-arrestin recruitment, agonist |  | Emax | 42% |
| COc1cc(/C=C/C(=O)O)ccc1OCc1cn(CC(=O)Nc2ccccc2C)nn1 | PPO3 | enzyme activity, inhibitor | 40 µM | inhibition | 16% |
| CCCCC/C=C\C/C=C\C/C=C\Cc1ccccc1CCCC(=O)N[C@H](C)CO | CNR1 | β-arrestin recruitment, agonist |  | Emax | 80% |
| COc1cc(/C=C/C(=O)O)ccc1OCc1cn(CC(=O)Nc2cccc([N+](=O)[O-])c2)nn1 | PPO3 | enzyme activity, inhibitor | 40 µM | inhibition | 12.1% |
| COc1cc2c3c(c1OC)-c1c(cccc1OC)CC3N(C)CC2 (racemic) | 5-hydroxytryptamine receptor 2A (HTR2A, Homo sapiens, UniProt P28223) | ligand displacement, radioligand | 10 µM | inhibition | 42% |
| COc1cc(/C=C/C(=O)O)ccc1OCc1cn(CC(=O)Nc2ccc(Cl)cc2)nn1 | PPO3 | enzyme activity, inhibitor | 40 µM | inhibition | 12.3% |
| CCCCC/C=C\[C@H](C)/C=C\C/C=C\Cc1ccccc1CCCC(=O)OC(CO)CO | CNR1 | β-arrestin recruitment, agonist |  | Emax | 10% |
| [2H]c1c([2H])c([C@]2([2H])CCCN2C(=O)C(C)(C)Oc2ccc3cn[nH]c3c2)c([2H])c([2H])c1C([2H])([2H])[2H] | Mitogen-activated protein kinase kinase kinase 3 (MAP3K3, Homo sapiens, UniProt Q99759) | binding, competition with immobilised ligand | 1 µM | remaining binding | 100% |
